FLuc stim CS: affects firefly luciferase, flagging false hits in luciferase stimulation screens; activation factor at 10 µM; P08659; ATPlite luciferase biochemical, luminescence, 10 min; 0 = ATP-free wells, 1 = DMSO control; 200,000 tested, under 10 active; AID 1027;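 active = luciferase activation factor, scaled between plate controls, of at least 2 with compound at 10 µM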
Target sequence (P08659 whole entry, looked up): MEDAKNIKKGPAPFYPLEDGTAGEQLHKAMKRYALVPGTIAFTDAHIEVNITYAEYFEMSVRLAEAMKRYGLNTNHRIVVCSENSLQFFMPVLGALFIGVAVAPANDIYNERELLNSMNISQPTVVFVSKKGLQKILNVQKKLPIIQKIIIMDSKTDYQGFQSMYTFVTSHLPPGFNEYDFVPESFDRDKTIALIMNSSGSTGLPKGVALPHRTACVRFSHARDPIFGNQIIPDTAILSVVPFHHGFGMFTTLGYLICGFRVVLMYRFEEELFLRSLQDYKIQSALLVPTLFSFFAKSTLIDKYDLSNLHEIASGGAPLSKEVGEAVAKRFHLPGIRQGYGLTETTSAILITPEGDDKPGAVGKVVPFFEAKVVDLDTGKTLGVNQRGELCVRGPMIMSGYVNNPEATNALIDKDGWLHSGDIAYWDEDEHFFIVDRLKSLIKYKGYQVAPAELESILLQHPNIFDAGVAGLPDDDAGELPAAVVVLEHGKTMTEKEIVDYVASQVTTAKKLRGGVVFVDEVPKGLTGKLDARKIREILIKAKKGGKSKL
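Material: Luciferase/luciferin reagent mix | Doses: Test compounds dosed from 2 mM stocks in 100% DMSO | Timing: 10 min incubation after luciferase reagent addition, room temperature | Measured by: Luminescence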
C8 TRAIL sens: sensitizes caspase-8 expressing cells to TRAIL; NB7+C8 cells + TRAIL, ATPlite viability luminescence; inhibition (viability loss, TRAIL sensitization), % at 10 µM; 1% of 360,000 active; AID 624354;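 active = compounds causing at least 50% loss of cell viability in the single-dose screen, relative to plate controls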
FLuc inh counter: inhibits firefly luciferase, flagging false hits in luciferase inhibition screens; 1.5% of 200,000 active; inhibition, % at 10 µM; AID 1006; ATPLite firefly luciferase biochemical luminescence, 10 min; P08659;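 active = inhibition above about 50% when tested at 10 µM, limit read from the data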
PPC-1+TRAIL kill: PPC-1 cancer cell killing with TRAIL present; cell killing (% activity), % at 4 µM or 5 µM; PPC-1 cells + TRAIL, ATPLite viability luminescence; AID 1443; 0.41% of 220,000 active;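 active = cell killing above 50% in the first pass at 4 µM, then a duplicate retest at 5 µM averaging 50% or more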;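 note: plate controls were cells with TRAIL plus DMSO for no effect and medium-only wells lacking cells for full effect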
Active calls of the source: *; · = no result given. The list is not random: actives were taken first. Their share in the collection is about 1.5%.

SMILES	FLuc stim CS	C8 TRAIL sens	FLuc inh counter	PPC-1+TRAIL kill
O=C(/C=C/Nc1ccc(F)cc1)c1cccs1	·	61.4*	·	·
CC1=C(C(=O)Nc2ccc(CC(=O)NCc3ccccc3C)cc2)SCCO1	·	38.6	·	·
COc1ccc(/C=C/c2nc3ccccc3c(=O)o2)cc1	·	74.8*	·	·
COc1ccccc1C(=O)Nc1cc(C)c(OCC(=O)N2CCOCC2)c(C)c1	·	6.7	·	·
Cn1c(O)c(N=NC(=O)c2ccccc2O)c2ccccc21	0.2	42.2	81.7*	33.9
CCCN1C/C(=C/c2ccc3c(c2)OCO3)C(=O)/C(=C/c2ccc3c(c2)OCO3)C1	1	-9.2	0.3	1.1
O=C(Nc1ccc(N2CCN(Cc3ccccc3F)CC2)cc1)c1ccccc1[N+](=O)[O-]	1.1	-8.6	-8.9	19.4
Nc1ccccc1C=C1Cc2ccccc2C1=O	·	47.9*	·	·
CC(C)Sc1cc(Cl)nc(NC(=O)Nc2ccccc2)n1	·	90.5*	·	·
Clc1ccc(-n2nnc(-c3nccs3)n2)cc1Cl	0.4	34.6	59.0*	22.6
CC(C)CN(C(=O)COC(=O)c1cc2ccccc2oc1=O)C1CCS(=O)(=O)C1 (centres undefined)	1	·	-4.0	16.0
Cc1ccc(-c2nc3ccccn3c2C=O)cc1	0.5	18.7	50.2*	17.1
O=C(Nc1nc2c(s1)CN(Cc1ccccc1)CC2)C1CCC1	1	1.2	1.2	11.6
N#C/C(=C/c1ccc(N2CCOCC2)o1)C(=O)Nc1ccccc1	0.4	29.6	55.2*	7.8
CC(=O)N1CCc2cc(NC(=O)c3ccc(C)cc3)ccc21	0.3	40.7	73.3*	37.1
CN=c1scc(C)n1/N=C/c1ccc2c(c1)OCO2	0.4	60.8*	57.5*	33.7
CCN1CCN(Cc2ccc(NC(=O)c3cc(NC(=O)c4cc5cccc(OC)c5o4)cc(OC)c3)cc2C(F)(F)F)CC1	·	94.8*	·	14.2
CCCCNC(=O)C1(C)CCCCN1C(=O)c1c(F)ccc(C)c1F (centres undefined)	·	-28.5	·	·
N#Cc1c(NC(=O)CSc2nc(-c3ccccc3)cc(C(F)(F)F)n2)sc2c1CCC2	1.1	25.9	-6.1	-14.9
O=C(Oc1c(CN2CCOCC2)cc(Cl)c2cccnc12)c1ccccc1Br	·	55.1*	·	-0.3
CCc1ccc(CNC(=O)Cc2ccc(NC(=O)C3=C(C)OCCS3)cc2)cc1	·	52.8*	·	·
O=C(Nc1ncc(Cc2ccccc2)s1)c1cccs1	0.6	51.4*	35.7	1.6
CCN1CCN(Cc2ccc(NC(=O)c3cc(NC(=O)c4ccc5n[nH]nc5c4)cc(OC)c3)cc2C(F)(F)F)CC1	·	6.7	·	10.3
CN(CC(=O)Nc1cccc(F)c1)C(=O)c1cn2ccccc2n1	·	-8.3	·	·
O=C(Nc1ccccc1)c1cc(C2CCCN(C(=O)c3ccccc3)C2)on1 (centres undefined)	·	4.5	·	·
SMILES	FLuc stim CS	C8 TRAIL sens	FLuc inh counter	PPC-1+TRAIL kill
Cc1ccc(C(=O)N/N=C\c2cccc(OC(=O)c3cccc(F)c3)c2)cn1	·	53.8*	·	·
CCN(C[C@H]1N[C@@](C)(C(=O)OC)[C@H]2C(=O)N(Cc3ccccc3)C(=O)[C@@H]12)S(=O)(=O)c1ccc(C(C)(C)C)cc1	·	-19.9	·	·
Cc1cc(-c2csc3nc[nH]c(=S)c23)cc(C)c1C	1.1	60.1*	-7.5	15.1
C=CCN=c1scc(C)n1/N=C/c1ccc(O)c(O)c1	0.9	27.8	9.2	28.2
CCc1ccccc1NC(=O)NCc1ccc2c(c1)OCO2	·	8.8	·	·
CCCC(=O)C1=C(O)C(C(=O)OC)C(C)(C)CC1=Nc1ccccc1 (centres undefined)	1.1	-1.2	-6.7	34.2
COc1ccc(C(=O)Nc2cnccn2)cc1[N+](=O)[O-]	·	-1.2	·	·
O=c1c2ccccc2nc(N/N=C/c2c(O)ccc3ccccc23)n1O	0.1	70.7*	87.9*	20.7
CCN1/C(=C\c2ccc3cc(C)ccc3[n+]2CC)Sc2cc(C)c(C)cc21	1	20.8	-0.6	39.0
O=C(CN1C(=O)NC2(CCCC2)C1=O)OCc1ccccc1	·	-2.8	·	·
COc1ccccc1N(CC(=O)N/N=C/c1c(O)ccc2ccccc12)S(C)(=O)=O	1	52.0*	-3.1	35.9
Cc1cc2c(c(=O)o1)C(C(C)C)C(C#N)=C(N)O2 (centres undefined)	1.1	10.1	-5.1	6.4
CCOC(=O)c1ccc(NC(=O)CC2NCCNC2=O)cc1 (centres undefined)	1	13.5	-1.8	9.0
N#CNC(=Nc1cccc(F)c1)SCc1ccccc1	1.1	7.8	-5.0	5.7
CCc1c(C)c(C#N)c2nc3ccccc3n2c1-n1nc(C)cc1C	1	-4.1	-4.1	15.1
CCOc1ccc(CCNC(=O)COC(=O)c2cccnc2OCC)cc1OCC	1.1	-19.5	-5.6	29.9
O=C(NNC(=O)c1cc(-c2ccccc2)nc2ccccc12)Nc1cccc(Cl)c1	1.1	-10.5	-5.7	10.3
O=C(Nc1ccccc1)c1cc(C2CCCN(C(=O)C3CC3)C2)on1 (centres undefined)	·	51.2*	·	·
C(=Cc1cnc2ccccc2n1)c1ccc2c(c1)OCO2	·	85.9*	·	·
Fc1ccc(-c2nc(-c3cnccn3)no2)c(Cl)c1	·	60.2*	·	48.7
Cc1cc(/C=C2\Cc3ccccc3C2=O)c(C)n1-c1ccccc1	0.1	70.9*	90.9*	23.0
CC1CN(C(=O)c2ccccc2C(=O)c2ncc[nH]2)CC(C)O1 (centres undefined)	1	-7.4	4.7	9.4
CCCCc1nnc(SCC(=O)Nc2nccs2)n1CC	·	-7.0	·	·
Cc1ccc(-c2nnc(-c3ccccc3)o2)cc1	0.3	40.6	66.8*	16.3
N/C(=N\OC(=O)c1ccccc1Cl)c1ccncc1	0.5	20.8	54.4*	19.4
SMILES	FLuc stim CS	C8 TRAIL sens	FLuc inh counter	PPC-1+TRAIL kill
Cc1nc2c(-c3ccc(F)cc3)cnn2c(N)c1-c1ccccc1	·	83.5*	·	·
Cc1cc(C(=O)O/N=C(\N)c2ccc(C(C)(C)C)cc2)no1	·	7.9	·	11.8
CCn1c(SCC(=O)NC2CCCC2)nnc1-c1ccncc1	·	9.1	·	·
C=C1C(=O)c2sccc2C(c2ccc(OC)c(OC)c2)C1COC(C)=O (centres undefined)	·	92.7*	·	·
O=C(/C=C/c1ccco1)Nc1cccc(NC(=O)/C=C/c2ccco2)n1	0.5	19.1	52.5*	17.4
COc1cccc(NC(=O)c2cccc(C(=O)Nc3cccc(OC)c3)c2)c1	·	7.3	·	·
Oc1ccc(/C=N/Nc2nn3cnnc3c3ccccc23)cc1	·	62.6*	·	34.2
Cc1cc(C)c(N(C(=O)Cn2nnc3ccccc32)C(C(=O)NC(C)(C)C)c2ccsc2)c(C)c1 (centres undefined)	1.1	-1.3	-6.1	6.0
COc1ccc(CCNC(=S)Nc2ccc(C)cc2C)cc1	1.1	-9.8	-7.2	12.7
O=C1c2ccccc2C(=O)c2cc(N3CCCCC3)ccc21	·	86.5*	·	·
CC1CCc2c(sc3nc(C(C)(C)C)nc(N4CCN(C(=O)CCl)CC4)c23)C1 (centres undefined)	·	94.3*	·	·
CC(C)(C)C(=O)Cn1c(NCCCO)nc2ccccc21	1	-1.9	-2.4	2.0
COc1ccccc1N1CCN(C2=Nc3cccc4cccc2c34)CC1	0.2	66.8*	77.8*	47.4
Cc1ccc(OCCCC(=O)Nc2nncs2)cc1	1.1	-15.6	-7.6	20.5
CCOC(=O)CSc1nnc(NC(=O)c2ccc3c(c2)OCO3)s1	·	69.7*	·	·
CC(C)C[C@H](NS(=O)(=O)c1ccc(Br)cc1)C(=O)O	1	-3.8	-4.9	-5.0
